Compound activity: PubChem, several laboratories
MEKK2 WT-MEK5 = raises or lowers MEK5 binding to wildtype human MEKK2 PB1 domain. binding response (% of control), % at 10 µM. actives 1.1% (n = 290,000). bead flow cytometry, Alexa488-MEK5 binding to MEKK2 WT; actives lie on both sides. AID 1531; in the data active = binding response below about 67% or above about 130%
MEKK2 mut-MEK5 = signal of MEK5 binding to mutant human MEKK2 PB1 domain; percent response, % at 10 µM; bead flow cytometry, Alexa488-MEK5 binding to MEKK2 mutant; actives 0.35% (n = 290,000); in the data active = percent response above about 24%, passing the limit was not always enough
HCV NS3 hel inh = inhibitors of Hepatitis C virus NS3 helicase; NS3 helicase DNA unwinding, Cy5 molecular beacon fluorescence; inhibition, % at 10.9 µM; actives 0.56% (n = 290,000);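 active = inhibition above the mean of all tested compounds plus 3 SD, set per campaign, cut at about 35% in these data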
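Control set: DMSO versus 110 µM thioflavine S; Material: NS3 helicase fragment of HCV; Measured by: Cy5 fluorescence at 0 and 60 min, beacon hairpin quenching; Read-out basis: percent inhibition from t60/t0 fluorescence ratio; Times: reaction time 60 min, 25 °C; Repeats: single replicate; Compound dosing: single dose, 10.9 µM nominal final, DMSO 0.8% final.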
MEKK3 PB1 HTS = MEKK3-MEK5 PB1 interaction, increase or decrease; AID 1529; actives 1.4% (n = 290,000); binding response (% of control), % at 10 µM; bead-based flow cytometry, Alexa488-MEK5 binding to MEKK3; actives lie on both sides; 0 = blocked by unlabeled MEK5, 100 = vehicle; Q99759;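 active = binding response more than 3 SD above or below the average of its plate-row segment, actives on both sides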;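 note: Alexa488 bead fluorescence after subtracting the streptavidin-only scavenger bead signal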
Target sequence (Q99759 whole entry, looked up): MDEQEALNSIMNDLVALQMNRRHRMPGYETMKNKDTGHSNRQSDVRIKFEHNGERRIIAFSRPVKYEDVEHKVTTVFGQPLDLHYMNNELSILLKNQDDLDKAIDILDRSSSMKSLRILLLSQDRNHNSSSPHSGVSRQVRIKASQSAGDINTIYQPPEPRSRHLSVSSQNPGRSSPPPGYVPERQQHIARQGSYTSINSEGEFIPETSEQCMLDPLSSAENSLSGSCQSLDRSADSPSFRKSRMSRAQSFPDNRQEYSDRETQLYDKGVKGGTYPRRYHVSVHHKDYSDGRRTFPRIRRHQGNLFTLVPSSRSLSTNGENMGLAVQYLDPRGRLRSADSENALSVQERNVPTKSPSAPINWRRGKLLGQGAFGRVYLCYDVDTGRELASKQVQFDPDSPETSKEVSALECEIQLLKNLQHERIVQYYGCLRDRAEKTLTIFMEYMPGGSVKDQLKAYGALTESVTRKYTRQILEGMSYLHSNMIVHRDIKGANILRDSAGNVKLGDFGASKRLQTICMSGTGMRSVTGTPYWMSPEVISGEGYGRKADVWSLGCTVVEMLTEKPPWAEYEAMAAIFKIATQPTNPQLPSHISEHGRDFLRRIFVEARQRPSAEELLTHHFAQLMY
T cruzi inh = blocks replication of Trypanosoma cruzi; T. cruzi beta-gal in NIH3T3, luminescence, 90 h; actives 1.4% (n = 300,000); AID 1885; inhibition, % (no concentration beside the values);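 active = mean inhibition across valid replicates above about 55%, limit read from the data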;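 note: signal also drops with host cell toxicity which is not excluded here; higher percent means less beta-gal luminescence so fewer parasites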
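System – NIH/3T3 host cells with β-galactosidase reporter T. cruzi · Doses – single 50 nL compound addition per well in DMSO · Reagent – 5000 T. cruzi trypomastigotes/well · Medium – Low-serum DMEM with 2% FBS · Timing – ≥90 h infection period, 3 h prior cell attachment · Evaluation – parasite load inhibition, % · Technique – GalScreen luminescence, 60 min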
FID counter = fluorescent intercalator displacement, NS3 helicase counter-screen. DNA fluorescent intercalator displacement, fluorescence. inhibition, % at 7.9 µM. actives 0.17% (n = 290,000). AID 1845; in the data active = inhibition above about 37%;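 note: higher means more ethidium bromide displaced from hairpin DNA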
Hits are given with their value. The list is not random: actives were taken first. Their share in the collection is about 4.1%.

Results for CCN(C(=O)c1cc2c(=O)[nH]c3ccc(C)cc3c2s1)c1ccccc1F ?
MEKK2 WT-MEK5: inactive; MEKK2 mut-MEK5: inactive; HCV NS3 hel inh: inactive; MEKK3 PB1 HTS: inactive; T cruzi inh: inactive; FID counter: inactive

Results for Cc1ccc(-c2nc3cc(Br)cnc3nc2-c2ccc(C)cc2)cc1 ?
MEKK2 WT-MEK5: inactive; MEKK2 mut-MEK5: inactive; HCV NS3 hel inh: inactive; MEKK3 PB1 HTS: inactive; T cruzi inh: 58; FID counter: inactive

What do the screens show for `Cc1nn(-c2ccccc2)c(C)c1/C=N/Nc1nc2ccccc2[nH]1`?
MEKK2 WT-MEK5: inactive; MEKK2 mut-MEK5: inactive; HCV NS3 hel inh: inactive; MEKK3 PB1 HTS: inactive; T cruzi inh: 66; FID counter: inactive

How did CN(CCOc1ccc(Br)cc1)CC(O)c1ccccc1 (configuration not stated) do in these assays?
MEKK2 WT-MEK5: inactive; MEKK2 mut-MEK5: inactive; HCV NS3 hel inh: inactive; MEKK3 PB1 HTS: inactive; T cruzi inh: 70; FID counter: inactive

Results for Cc1ccc(C)c(NS(=O)(=O)c2cc(C(=O)N3CCc4ccccc4C3)ccc2Cl)c1 ?
MEKK2 WT-MEK5: inactive; MEKK2 mut-MEK5: inactive; HCV NS3 hel inh: inactive; MEKK3 PB1 HTS: inactive; T cruzi inh: 56; FID counter: inactive

What do the screens show for `Cc1ccc(C)c(NC(=O)c2cccc(Oc3ccc([N+](=O)[O-])cc3Cl)c2)c1`?
MEKK2 WT-MEK5: inactive; MEKK2 mut-MEK5: inactive; HCV NS3 hel inh: inactive; MEKK3 PB1 HTS: inactive; T cruzi inh: 55; FID counter: inactive

Results for CCOc1ccc(NC(=O)CN2C(=O)CSC2=O)cc1 ?
MEKK2 WT-MEK5: inactive; MEKK2 mut-MEK5: inactive; HCV NS3 hel inh: inactive; MEKK3 PB1 HTS: inactive; T cruzi inh: inactive; FID counter: inactive

Results for O=[N+]([O-])c1ccc(OCCN2CCNCC2)cc1 ?
MEKK2 WT-MEK5: inactive; MEKK2 mut-MEK5: inactive; HCV NS3 hel inh: inactive; MEKK3 PB1 HTS: inactive; T cruzi inh: 58; FID counter: inactive

What do the screens show for `COC(=O)[C@H](CC(C)C)NC(=O)c1cc2c(cn1)[nH]c1ccccc12`?
MEKK2 WT-MEK5: inactive; MEKK2 mut-MEK5: inactive; HCV NS3 hel inh: inactive; MEKK3 PB1 HTS: inactive; T cruzi inh: inactive; FID counter: inactive

Results for O=C(NC1CC2CCCC(C1)N2C(=O)Nc1ccc(Cl)c(C(F)(F)F)c1)C1CC1 (configuration not stated) ?
MEKK2 WT-MEK5: inactive; MEKK2 mut-MEK5: inactive; HCV NS3 hel inh: inactive; MEKK3 PB1 HTS: inactive; T cruzi inh: inactive; FID counter: inactive

Results for O=C1c2ccc3c4c(ccc(c24)C(=O)N1Cc1cccnc1)C(=O)N(Cc1cccnc1)C3=O ?
MEKK2 WT-MEK5: inactive; MEKK2 mut-MEK5: inactive; HCV NS3 hel inh: inactive; MEKK3 PB1 HTS: inactive; FID counter: inactive

What do the screens show for `CCCC(C(=O)NC1=NCCS1)c1ccccc1` (configuration not stated)?
MEKK2 WT-MEK5: inactive; MEKK2 mut-MEK5: inactive; HCV NS3 hel inh: inactive; MEKK3 PB1 HTS: inactive; T cruzi inh: inactive; FID counter: inactive

What do the screens show for `CC(=O)Nc1ccc(OC(=O)c2ccc(Br)c([N+](=O)[O-])c2)cc1`?
MEKK2 WT-MEK5: inactive; MEKK2 mut-MEK5: inactive; HCV NS3 hel inh: inactive; MEKK3 PB1 HTS: inactive; T cruzi inh: inactive; FID counter: inactive

What do the screens show for `O=C(CSc1nnc(-c2cccnc2)o1)N1CCCCC1`?
MEKK2 WT-MEK5: inactive; MEKK2 mut-MEK5: inactive; HCV NS3 hel inh: inactive; MEKK3 PB1 HTS: inactive; T cruzi inh: inactive; FID counter: inactive

Results for C=CCSc1nc2sc3c(c2c(=O)n1-c1ccccc1)CCN(C)C3 ?
MEKK2 WT-MEK5: inactive; MEKK2 mut-MEK5: inactive; HCV NS3 hel inh: inactive; MEKK3 PB1 HTS: inactive; T cruzi inh: 56; FID counter: inactive

What do the screens show for `CCOC(=O)c1cnc2c(C)c(Cl)ccc2c1NCCCN1CCOCC1`?
MEKK2 WT-MEK5: inactive; MEKK2 mut-MEK5: inactive; HCV NS3 hel inh: inactive; MEKK3 PB1 HTS: inactive; T cruzi inh: inactive; FID counter: 54
